# High-throughput results: PubChem BioAssay, several laboratories
# HNF4A DNA FP – change in binding of human HNF4 alpha to DNA; P41235; HNF4a-FITC DNA binding, fluorescence polarization, 1 h; activity change, % at 10 µM; actives 0.3% (n = 360,000); AID 1224865; in the data active = activity change above about 30%, passing the limit was not always enough
# CSN inh – CSN deneddylation inhibition. Q92905. Purified CSN, SCF-Nedd8-OG deneddylation, fluorescence polarization. inhibition, % at 12.5 µM. actives 0.38% (n = 360,000). AID 651999;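 active = pattern-corrected inhibition above about 35%, with an unprinted fluorescence ratio check between 0.5 and 1.5, limit read from the data, passing the limit was not always enough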
#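 Test system: purified human Csn5 enzyme expressed in HEK293T cells. Amount: 0.24 nM enzyme. Reagent: SCFSkp2-Nedd8OG substrate at 10 nM final. Schedule: 90 min incubation of compound, enzyme and substrate at room temperature. Detection: fluorescence polarization. Read-out: % inhibition of substrate cleavage by Csn5.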
# TPT1 inhibitor – blocks Candida albicans tRNA 2'-phosphotransferase. recombinant caTPT1, FP RNA substrate dephosphorylation. inhibition, % at 5 µM. actives 0.81% (n = 300,000);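 active = inhibition above the mean of all tested compounds plus 3 SD, set per screening campaign, cut at about 24% in these data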
# Rev-erbA mod – modulates human Rev-erb alpha binding to DNA | actives 0.79% (n = 370,000) | P20393 | Rev-erbα–FITC-DNA binding, fluorescence polarization, 90 min | activity, % at 10 µM;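 active = activity above about 14%, limit read from the data; passing the limit was not always enough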
# Target sequence (P20393 whole entry, looked up): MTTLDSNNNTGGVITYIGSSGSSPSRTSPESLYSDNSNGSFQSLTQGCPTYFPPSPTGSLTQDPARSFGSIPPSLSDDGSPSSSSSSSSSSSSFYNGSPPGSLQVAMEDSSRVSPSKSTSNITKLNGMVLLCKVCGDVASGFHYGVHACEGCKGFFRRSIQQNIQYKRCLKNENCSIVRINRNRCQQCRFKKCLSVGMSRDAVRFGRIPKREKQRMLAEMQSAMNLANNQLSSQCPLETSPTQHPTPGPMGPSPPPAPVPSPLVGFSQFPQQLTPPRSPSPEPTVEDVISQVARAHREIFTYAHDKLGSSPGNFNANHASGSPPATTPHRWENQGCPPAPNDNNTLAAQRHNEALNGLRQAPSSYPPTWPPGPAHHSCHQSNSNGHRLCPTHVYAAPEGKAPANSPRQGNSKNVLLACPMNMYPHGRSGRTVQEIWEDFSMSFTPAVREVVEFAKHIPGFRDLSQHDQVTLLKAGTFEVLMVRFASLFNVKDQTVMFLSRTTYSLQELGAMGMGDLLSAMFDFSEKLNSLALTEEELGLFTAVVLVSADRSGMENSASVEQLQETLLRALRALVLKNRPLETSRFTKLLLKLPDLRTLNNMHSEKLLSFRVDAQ
# NR1D1 mod conf – Rev-erb alpha (human) modulation, hit confirmation. activation, % at 25 µM. actives 61% (n = 3,000). shares compounds with Rev-erbA mod. AID 1259319. Rev-erb alpha FITC-DNA binding, fluorescence polarization, 90 min;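 active = activation at or above a set limit, or at least 3 SD above the negative control mean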
# RORg DNA counter – RORgamma DNA-binding activity, dose-response counter-screen; purified RORgamma protein-FITC-DNA binding, fluorescence polarization; IC50, µM; actives 8% (n = 910); shares compounds with Rev-erbA mod;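 active = Compounds whose fitted half-maximal concentration for disrupting protein-DNA binding is below 10 micromolar; the record names Rev-erb in its text, so the target is in doubt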
# Numbers stand for hits; - = inactive; . = not tested or not shown. A selection: hits, their analogues and other compounds. The true share with any hit is near 1.7%.
SMILES,HNF4A DNA FP,CSN inh,TPT1 inhibitor,Rev-erbA mod,NR1D1 mod conf,others
O=C(Nc1nc(-c2cc3ccccc3oc2=O)cs1)c1ccc(Br)o1,-,-,-,54,31,
N#CC(C#N)=C1C=C2C=C(N3CCOCC3)CCC2CC1 (centres undefined),-,-,.,305,111,RORg DNA counter=-
CCCCN(C)C(=O)CSc1nnc(-c2cc(OC)c(OC)c(OC)c2)o1,.,.,.,-,.,
COC(=O)c1cccc(Cn2ccc3ccc(-c4ccc5ccn(C(=O)c6ccc(C)cc6)c5c4)cc32)c1,.,.,.,46,64,RORg DNA counter=-
CC(=O)Nc1ccc(Nc2nc(-c3cc4ccccc4oc3=O)cs2)cc1,-,-,.,-,.,
CCOC(=O)c1sc(NC(=O)CSc2nc3c(cc2C#N)CCCCC3)c(C#N)c1C,-,-,-,30,20,
Cc1ccc2nc(NC(=O)c3ccc(OCC4CCCO4)cc3)sc2c1 (centres undefined),-,-,-,31,-,
COc1ccc(Cn2ccc3ccc(-c4ccc5ccn(Cc6ccc(C#N)cc6)c5c4)cc32)cc1,.,.,.,37.9,-,
COc1ccc2nc(NN=Cc3cccc(C)n3)cc(C)c2c1,.,.,.,-,.,
CCOc1cc(/C=C2\SC(=S)N(NS(=O)(=O)c3ccc(C)cc3)C2=O)ccc1O,-,-,-,-,.,
COc1ccc(C(=O)Nc2nc3ccc(S(C)(=O)=O)cc3s2)cc1,-,-,-,27,-,
Cc1ccc(-c2nnc(-n3ncc(C#N)c3N)c3ccccc23)cc1C,-,-,-,33,27,
CCN[C@@H]1C[C@H](N)[C@@H](O[C@H]2OC(CN)=CC[C@H]2N)[C@H](O)[C@H]1OC1OC[C@](C)(O)[C@H](NC)[C@H]1O (some centres undefined),.,.,.,-,.,
Cc1cc(-c2csc(NC(=O)c3ccc(=O)[nH]c3)n2)c(C)n1Cc1ccccc1,-,-,-,-,.,
COC(=O)CN1CCN(C(=O)c2csc3ccccc23)CC1,.,.,.,-,.,
CCOC(=O)CCSc1nc(-c2ccc3c(c2)OCO3)cc(C(F)(F)F)c1C#N,-,-,-,21,-,
CC(C)c1ccc(NC(=O)O[C@H]2CC[C@@]34CCCN3C(=O)CCC[C@H]4[C@H]2C)cc1,.,.,.,-,.,
CS(=O)(=O)c1ccc2nc(NC(=O)c3ccc(Cl)cc3)sc2c1,-,-,-,38,-,
O=C(Cc1sc(-c2ccccc2Cl)nc1-c1ccccc1)Nc1ccccc1,-,-,-,-,.,
O=C(O)C(Cc1ccccc1)N1C(=O)/C(=C/C=C/c2ccco2)SC1=S (centres undefined),-,-,.,-,.,
Cn1c(N)c(C(=O)COC(=O)C2(c3ccccc3F)CCCC2)c(=O)n(C)c1=O,-,-,-,19,-,
CCOC(=O)c1c(NC(=O)C2COc3ccccc3O2)sc2c1CCN(Cc1ccccc1)C2 (centres undefined),-,-,-,-,.,
CCc1nonc1NC(=O)c1oc2cc(Br)ccc2c1C,-,-,-,16.8,-,
Cc1nn(-c2ccccc2)c(C)c1/C=C1\C(=O)N(C)C(=S)N1C,-,-,-,-,.,
CC1CCCC(NC(=O)COC(=O)c2ccc(Cl)nc2)C1C (centres undefined),-,-,.,-,.,
SMILES,HNF4A DNA FP,CSN inh,TPT1 inhibitor,Rev-erbA mod,NR1D1 mod conf,others
COC(=O)Cn1c(=NC(=O)c2nc3ccccc3s2)sc2cc(S(C)(=O)=O)ccc21,.,.,-,77.8,58.8,RORg DNA counter=1.04
Cc1cc(C)c2c(=O)[nH]c(SCC(=O)c3ccc(F)c(C)c3)nc2n1,-,-,-,35.4,24.2,
Cc1ccc(OCCn2c(NC(=O)c3ccco3)nc3ccccc32)cc1,-,-,-,30,-,
Cc1nn2c(N)c(-c3ccccc3)cnc2c1-c1ccccc1,-,-,-,18.5,-,
O=C1C(Cl)=C(NC2CCCCC2)C(=O)N1c1ccc(Cl)cc1,-,-,-,39.7,-,
O=C1NC(c2ccccc2)(c2ccccc2)C(=O)N1COP(=O)(O)O,.,.,.,-,.,
CCn1c(COc2ccc(C)cc2)nnc1SCC(=O)Nc1ccccc1-c1ccccc1,.,.,.,-,.,
O=C(OC1C(OC(=O)c2cccnc2)C(OC(=O)c2cccnc2)C(OC(=O)c2cccnc2)C(OC(=O)c2cccnc2)C1OC(=O)c1cccnc1)c1cccnc1 (centres undefined),.,.,.,-,.,
O=S(=O)(c1ccccc1)c1nc(-c2ccccc2)oc1N1CCCC1,-,-,-,15.6,-,
Cc1c(C)c2cc3c(C)coc3cc2oc1=O,-,-,-,-,.,
CN1C=CC=C/C1=C1/N=C(c2ccccc2)OC1=O,-,-,-,-,.,
C=CCN1C(=O)S/C(=C/c2ccsc2)C1=O,-,-,-,-,.,
Cc1nc(N2CCN(c3ccccn3)CC2)c2c(C)c(C(=O)N3CCN(c4cccc(Cl)c4)CC3)sc2n1,-,-,-,73.0,50.3,RORg DNA counter=-
COc1ccc(-c2nc3ccc(Br)cn3c2Cc2ccccc2C(F)(F)F)cc1OC,-,-,.,16,-,
CCOC(=O)/C(N=Nc1c(C)n(C)n(-c2ccccc2)c1=O)=C(/O)c1ccccc1,-,-,-,-,.,
CCc1ccccc1NC(=O)CSc1nc2c(c(-c3ccco3)c1C#N)CCCC2,-,-,-,29.5,19.6,
COc1ccc(NC(=S)NNC(=O)CCn2cc([N+](=O)[O-])cn2)cc1,-,-,-,-,.,
Cc1nc(N2CCN(c3ccccn3)CC2)c2c(C)c(C(=O)Nc3ccc(F)cc3F)sc2n1,-,-,-,-,.,
c1ccc(Cn2ccc3ccc(-c4ccc5ccn(Cc6cccc(-c7ccsc7)c6)c5c4)cc32)cc1,.,.,.,30.7,16.5,
CC1=CC(=C(C#N)C#N)C=C(C)N1CCN1CCN(C(=O)Nc2ccc(Cl)c(Cl)c2)CC1,-,-,-,41,26,
Cc1noc(/C=C/c2cccnc2)c1[N+](=O)[O-],-,-,-,-,.,
CC(=O)OCC(=O)[C@@]1(O)[C@H](C)CC2C3CCC4=CC(=O)C=C[C@]4(C)[C@@]3(F)[C@@H](O)C[C@@]21C (some centres undefined),.,.,.,-,.,
CN[C@@H]1[C@H](OC2[C@H](O[C@H]3[C@H](O)[C@@H](O)[C@H](N=C(N)N)[C@@H](O)[C@@H]3N=C(N)N)O[C@@H](C)[C@]2(O)C=O)O[C@@H](CO)[C@H](O)[C@H]1O (some centres undefined),.,.,.,-,.,
COCC(=O)Nc1ccc([N+](=O)[O-])cc1OC,-,-,-,-,.,
CCCCNC(=O)NC1CCN(CC(=O)Nc2ccc3c(c2)OCCO3)CC1,.,.,.,-,.,
CCc1nn(CC(=O)NCCCc2ccccc2)c(=O)c2cc3c(OC)cccc3n12,-,-,-,31,-,
COc1cccc(CC(=O)Nc2sc3c(c2C(N)=O)CCCC3)c1,-,-,-,29.4,-,
COc1ccc(-c2csc(NC(=O)c3ccc(N4C(=O)CCC4=O)cc3)n2)cc1,-,-,-,27.2,-,
